# Compounds with a hit are over-represented: about 2.7% of the library has one in this group of screens.
# TNF death inh: inhibitors of TNF-alpha triggered necroptosis, primary screen, cell-based, Jurkat FADD-/-, single concentration; Jurkat FADD-/- TNF necroptosis rescue, ATP luminescence, 24 h; 0 = TNF only, 100 = no-TNF cells; activation (protection from cell death), % at 10 µM; 0.068% of 220,000 active;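 active = activation, meaning protection from cell death, of at least 50% relative to plate controls; inactive = activation below 50%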;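 also: necroptosis triggered by 40 ng/mL TNF-alpha added together with compound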
# PfM18AAP inh-1: PfM18AAP inhibitors, malaria aminopeptidase, primary screen, biochemical, QFRET, recombinant enzyme | H-Glu-NHMec fluorogenic cleavage | inhibition, % at 7.35 µM | 1.2% of 290,000 active;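 active = inhibition above the campaign mean inhibition over all tested compounds plus 3 SD, cut at about 28% in these data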;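 also: 0% = plate median of test compound wells and 100% = 2 mM ZnCl2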
# L929 necroptosis: inhibitors of zVAD-triggered necroptosis, primary screen, L929 cells | L929 zVAD necroptosis rescue, ATP luminescence, 24 h; with zVAD 60 µM | viability rescue, % at 10 µM | 0.38% of 220,000 active | AID 1377, 2008;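 active = activation, scaled between plate controls, above about 75%, limit read from the data; inactive = activation under that limit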;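 also: 0% = zVAD with DMSO and 100% = DMSO alone without zVAD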
# RBBP9 inh: human RBBP9 inhibitors, primary screen, biochemical, fluorescence polarization, FP-Rh probe, HTS; Serine hydrolase RBBP9 (Homo sapiens), O75884; recombinant RBBP9; inhibition, % at 7.94 µM; 0.2% of 220,000 active; AID 1515, 2009;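 active = inhibition above the campaign mean of all tested compounds plus 3 SD, cut at about 14% in these data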;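 also: plate controls were DMSO wells with RBBP9 for no effect and wells lacking RBBP9 protein for full effect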
#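 Test system: recombinant human RBBP9; Timing: 30 min then 45 min, 25 °C; Detection: fluorescence polarization; Control set: RBBP9 with DMSO as uninhibited control, no-protein wells as full inhibition; Compound dosing: one concentration, 7.94 µM nominal, 0.794% DMSO; Probe or stimulus: FP-Rh activity-based probe, 375 nM before mixing.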
# Wee1 degr inh: Wee1 degradation inhibitors, primary screen, cell-based, HeLa, Wee1K328M-luciferase, luminescence | HeLa Luc-Wee1K328M stability; 100% = proteasome inhibitor MG132 effect | Wee1-like protein kinase (Homo sapiens), P30291 | reporter increase, % at 5 µM | 1.2% of 220,000 active;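 active = activation above the mean of all tested compounds plus 3 SD, set per screening run, cut at about 8.8% in these data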;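 also: cells exposed to compound for 20 h before luminescence read; 0% = DMSO alone and 100% = MG132 at 30 µM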
# Target sequence (P30291 whole entry K328M): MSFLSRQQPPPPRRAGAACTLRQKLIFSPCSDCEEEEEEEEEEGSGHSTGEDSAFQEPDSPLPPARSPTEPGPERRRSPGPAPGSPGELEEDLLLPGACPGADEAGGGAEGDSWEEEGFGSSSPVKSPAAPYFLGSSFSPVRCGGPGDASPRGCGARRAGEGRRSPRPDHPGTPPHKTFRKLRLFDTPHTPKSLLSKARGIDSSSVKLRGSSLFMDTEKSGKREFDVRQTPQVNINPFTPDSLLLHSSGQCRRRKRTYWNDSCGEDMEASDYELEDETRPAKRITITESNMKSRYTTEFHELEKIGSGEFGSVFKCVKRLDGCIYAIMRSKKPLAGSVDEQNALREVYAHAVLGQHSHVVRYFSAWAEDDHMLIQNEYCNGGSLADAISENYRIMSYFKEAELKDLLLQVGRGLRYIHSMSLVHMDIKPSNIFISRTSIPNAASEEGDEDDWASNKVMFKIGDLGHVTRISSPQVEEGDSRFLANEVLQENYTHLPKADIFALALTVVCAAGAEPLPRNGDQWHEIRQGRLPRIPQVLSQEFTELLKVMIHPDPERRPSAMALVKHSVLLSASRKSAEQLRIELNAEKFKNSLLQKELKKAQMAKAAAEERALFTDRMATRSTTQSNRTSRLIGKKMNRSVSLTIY
# p97 ATPase inh: inhibitors of human p97 ATPase, primary screen, biochemical; recombinant p97 ATPase, Kinase-Glo ATP luminescence, 3 h; inhibition, % at 8 µM; 0.42% of 220,000 active; in the data active = inhibition above about 15%;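 also: 0% = DMSO vehicle and 100% = wells lacking enzyme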
# PfM18AAP inh-2: PfM18AAP inhibitors, malaria aminopeptidase, confirmation, biochemical, QFRET, recombinant enzyme, triplicate | shares compounds with PfM18AAP inh-1 | H-Glu-NHMec fluorogenic cleavage | inhibition, % at 7.35 µM | 28% of 2,400 active;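 active = mean inhibition over replicate wells above the hit cutoff set for the earlier primary screen, cut at about 29% in these data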;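 also: 0% = median of test compound wells and 100% = 2 mM ZnCl2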
# CTSL1 counter: cathepsin L1 inhibitors, retest, confirmation, counter-screen for PFM18AAP inhibitor project, biochemical, QFRET, triplicate; shares compounds with PfM18AAP inh-1; 2,400 tested, under 10 active; purified cathepsin L1, Z-Leu-Arg-MCA fluorescence; inhibition, % at 5.96 µM;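 active = average inhibition across replicates above the hit cutoff set in the earlier primary screen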;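 also: 0% = median of test compound wells and 100% = Z-Phe-Ala-diazomethylketone 1 µM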
# * hit, by the source's call; . = no result shown.
SMILES,TNF death inh,PfM18AAP inh-1,L929 necroptosis,RBBP9 inh,Wee1 degr inh,p97 ATPase inh,PfM18AAP inh-2,CTSL1 counter
CN1/C(=C\C(=O)CSc2ncn[nH]2)C(C)(C)c2ccccc21,-0.8,66.3*,-0.2,-9.0,-3.3,-3.9,16.2,1.6
COc1ccc(CNc2n[nH]c(NCc3ccc(OC)c(OC)c3)n2)cc1OC,0.5,47.3*,-0.1,-6.4,-2.3,1.4,1.6,-5.4
C=CCNC(=S)Nc1cccc(N)c1,-0.6,9.5,-0.4,-2.9,-0.3,7.2,.,.
Nc1c(C=C2C=CC(=O)C=C2)c(=O)nc2sc(CC(=O)N3CCCCC3)nn12,.,7.8,.,.,.,.,.,.
O=C(O)C(c1ccccc1)N1C(=O)/C(=C\c2ccc(O)c(O)c2)SC1=S (centres undefined),.,49.5*,.,.,.,.,28.2*,-2.1
CC1(C)CNC(=O)c2sc(NC(=O)c3ccccc3Cl)nc2C1,-0.2,5.4,1.3,-2.1,-0.3,6.8,.,.
CC(=O)Nc1nc(SCC(=O)NCc2ccc(F)cc2)[nH]c(=O)c1NC(=O)c1cccs1,0.0,-9.3,1.1,1.9,-3.5,5.8,.,.
COCCCNC(=O)c1cccc(OC)c1OC,-1.8,-9.8,-0.1,-1.1,-1.1,0.0,.,.
COc1ccc(-n2c(O)c(/C=N/NS(=O)(=O)c3ccc(C)cc3)c3ccccc3c2=O)cc1OC,-0.1,6.7,1.6,-1.9,-2.9,6.2,.,.
O=C(NCC1CCCO1)C1CCCN(S(=O)(=O)c2ccc(Br)cc2)C1 (centres undefined),.,31.8*,.,.,.,.,-51.9,-1.3
Cc1cc(C)c2nc(-c3ccccn3)cc(C(=O)Nn3cnnc3)c2c1,-0.1,44.1*,1.9,-4.7,-2.8,1.3,29.4*,-4.4
COc1cc(/C=N/NC(=O)CSc2ccccn2)ccc1O,3.3,-4.2,1.2,-4.6,-3.1,-3.1,.,.
Cc1ccc(N=Cc2cccc(O)c2O)c(C)c1,-11.8,34.4*,1.1,8.2,-2.9,9.7,36.9*,-3.5
CCCCOC(=O)Nc1ccc(S(=O)(=O)Nn2cnnc2)cc1,2.6,50.2*,4.5,-2.5,1.0,-1.3,50.0*,-0.5
CCOC(=O)COc1ccc(C(c2c(C)[nH][nH]c2=O)c2c(C)[nH][nH]c2=O)cc1,.,34.2*,.,.,.,.,-3.1,-0.3
Cc1cnc(SCCc2ccncc2)nc1C,0.4,62.5*,-0.4,4.6,-1.1,1.9,-7.9,-0.8
CCCCOc1ccccc1/C=N/NC(=O)CC#N,-0.7,38.0*,0.8,-8.8,-0.2,-2.0,-12.7,-5.8
Cc1ccc(-n2c(N)c(C(=O)N3CCN(C)CC3)sc2=S)cc1,-0.8,58.7*,0.2,1.6,1.2,0.3,19.2,0.8
CC(C)(C)c1ccc(/C=N/NC(=S)Nc2cccnc2)cc1,-0.6,12.5,0.4,-6.5,-1.0,-3.9,.,.
CCOC(=O)c1sc(N)c(C(=O)Nc2ccccc2)c1C,0.3,40.1*,20.0,-9.1,0.0,3.4,5.0,0.7
COc1ccc(C2N(C(=O)c3ccccc3)CCN2C(=O)c2ccc(C)cc2)cc1 (centres undefined),0.4,4.6,0.0,0.6,-2.2,-0.2,.,.

# Compound activity from PubChem BioAssay.
